From PubChem BioAssay
A selection: hits, their analogues and other compounds. The true share with any hit is near 2.3%.
TRPC4 agonist – activators of mouse TRPC4 channel, primary screen, Fluo4 calcium, HEK293 TRPC4beta/mu-opioid cells. B-score at 10 µM. Fluo4 calcium fluorescence; hits give high values. 310,000 tested, 0.49% active;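 active = B-score above 5 SD of library B-scores, and initial fluorescence ratio not above library mean plus 5 SD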;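 also: positive B-score marks a calcium rise read as TRPC4 activation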
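Assay system: HEK293 cells stably co-expressing mouse TRPC4beta and mu-opioid receptor / Timing: Fluo4 dye loading 45 min at room temperature, 110 s recording / Signal: Fluo4 calcium-sensitive dye fluorescence, kinetic, 1 Hz baseline / Read-out: integrated baseline-normalised fluorescence ratio, converted to per-well B score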
TRPC6 activator – mouse TRPC6 channel activators, primary screen, cell-based, HEK293, membrane potential dye; Short transient receptor potential channel 6 (Mus musculus), Q61143; HEK293-TRPC6 membrane potential dye fluorescence; hits give high values; B-score at 10 µM; 310,000 tested, 0.13% active;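 active = B-score of the integrated fluorescence ratio above library mean plus 3 SD, and starting fluorescence ratio within library mean plus 5 SD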;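 also: higher score means more depolarization so channel activation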
Target sequence (Q61143 whole entry, looked up): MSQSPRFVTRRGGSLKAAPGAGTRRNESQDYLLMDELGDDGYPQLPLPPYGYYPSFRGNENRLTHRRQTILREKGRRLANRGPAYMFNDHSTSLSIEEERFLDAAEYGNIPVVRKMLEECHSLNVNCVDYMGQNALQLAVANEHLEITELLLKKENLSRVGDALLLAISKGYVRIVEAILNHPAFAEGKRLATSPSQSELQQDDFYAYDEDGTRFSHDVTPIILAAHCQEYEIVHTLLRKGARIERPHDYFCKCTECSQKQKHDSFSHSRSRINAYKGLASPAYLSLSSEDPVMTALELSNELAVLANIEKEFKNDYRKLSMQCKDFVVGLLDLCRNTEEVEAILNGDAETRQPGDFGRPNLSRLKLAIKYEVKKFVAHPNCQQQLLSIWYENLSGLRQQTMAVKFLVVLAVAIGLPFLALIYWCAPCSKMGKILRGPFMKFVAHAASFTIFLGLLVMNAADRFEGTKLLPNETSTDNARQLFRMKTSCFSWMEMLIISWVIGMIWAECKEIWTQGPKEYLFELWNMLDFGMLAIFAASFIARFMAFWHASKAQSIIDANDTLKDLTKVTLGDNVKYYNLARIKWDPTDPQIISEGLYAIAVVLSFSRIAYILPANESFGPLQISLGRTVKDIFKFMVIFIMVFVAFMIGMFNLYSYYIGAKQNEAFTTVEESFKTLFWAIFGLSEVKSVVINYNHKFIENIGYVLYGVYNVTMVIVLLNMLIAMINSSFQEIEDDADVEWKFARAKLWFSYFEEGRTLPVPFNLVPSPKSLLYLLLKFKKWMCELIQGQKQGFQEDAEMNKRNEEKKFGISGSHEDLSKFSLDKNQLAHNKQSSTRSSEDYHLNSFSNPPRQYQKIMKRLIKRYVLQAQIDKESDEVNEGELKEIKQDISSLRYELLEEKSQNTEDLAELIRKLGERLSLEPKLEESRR
TRPC6 inhibitor – mouse TRPC6 channel inhibitors, primary screen, cell-based, HEK293, membrane potential dye | ACh-evoked depolarization; hits give low values | 310,000 tested, 1.1% active | Short transient receptor potential channel 6 (Mus musculus), Q61143 | B-score at 10 µM;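 active = B-score under library mean minus 3 SD, initial fluorescence not abnormally high, positive integrated signal ratio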;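 also: B-score derived from integrated fluorescence ratio over the kinetic read; more negative B-score means stronger inhibition of depolarization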
TRPC4 PAM – positive allosteric modulators of TRPC4, primary screen, cell-based, mouse TRPC4beta, HEK293 mu-opioid, Fluo-4 calcium | Short transient receptor potential channel 4 (Mus musculus), Q9QUQ5 | DAMGO EC20, Fluo-4 Ca2+ flux; hits give high values | B-score at 10 µM | 310,000 tested, 0.42% active | AID 2227, 2009;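 active = B-score of calcium response area above 5 SD of library B-scores, with initial fluorescence ratio within 5 SD of library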;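 also: B-score of integrated fluorescence ratio over time as area under calcium response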
TRPC4 inh – inhibitors of mouse TRPC4 channel, primary screen, Fluo4 calcium, HEK293 TRPC4beta/mu-opioid cells. 300,000 tested, 0.39% active. AID 2247, 2010. B-score at 10 µM. DAMGO-evoked Fluo4 calcium flux; hits give low values;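 active = B-score over 3 SD under the library average, no early fluorescence shift, positive overall ratio signal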
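Test system – stable TRPC4beta/mu-opioid receptor HEK293 cells · Probe or stimulus – DAMGO, a submaximal dose followed by a maximal one · Dosing – one concentration per compound · Signal – Fluo4 calcium fluorescence by kinetic imaging, 5 s 1 Hz baseline · Evaluation – per-well B score of integrated baseline-normalized Fluo4 ratio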
An asterisk follows results filed as active.

How did O=C(NNC(=S)Nc1ccccc1)c1cccs1 do in these assays?
TRPC4 agonist: inactive; TRPC6 activator: inactive; TRPC6 inhibitor: inactive; TRPC4 PAM: inactive; TRPC4 inh: inactive

How did O=C(O)/C=C/c1ccc(S(=O)(=O)NCc2cccnc2)cc1 do in these assays?
TRPC4 agonist: inactive; TRPC6 activator: inactive; TRPC6 inhibitor: inactive; TRPC4 PAM: inactive; TRPC4 inh: inactive

Results for Cc1ccc2c(C)c(C(=O)N3CCC(O)(c4ccccc4)CC3)oc2c1C ?
TRPC4 agonist: inactive; TRPC6 activator: inactive; TRPC6 inhibitor: inactive; TRPC4 PAM: 13*; TRPC4 inh: inactive

Results for COc1cc(C(=O)Nc2ccc(S(=O)(=O)Nc3nccc(C)n3)cc2)c([N+](=O)[O-])cc1OC ?
TRPC4 agonist: inactive; TRPC6 activator: inactive; TRPC6 inhibitor: inactive; TRPC4 PAM: inactive; TRPC4 inh: inactive

How did CC(C)CN(C(=O)COC(=O)CCC(=O)c1ccc(Cl)cc1)c1c(N)n(Cc2ccccc2)c(=O)[nH]c1=O do in these assays?
TRPC4 agonist: inactive; TRPC6 activator: inactive; TRPC6 inhibitor: inactive; TRPC4 PAM: 114*; TRPC4 inh: inactive

How did CC(=NCCN1CCN(C(C)=C2C(=O)c3ccccc3C2=O)CC1)C1=C(O)CC(C)(C)CC1=O do in these assays?
TRPC4 agonist: inactive; TRPC6 activator: inactive; TRPC6 inhibitor: inactive; TRPC4 PAM: 14*; TRPC4 inh: inactive

How did Cc1cccc(-n2nc(C)c3c(C(=O)O)cc(-c4cccs4)nc32)c1 do in these assays?
TRPC4 agonist: inactive; TRPC6 activator: inactive; TRPC6 inhibitor: inactive; TRPC4 PAM: inactive; TRPC4 inh: -6*

Results for COc1ccc(N(C(=O)c2snc(C(N)=O)c2N)C(C(=O)NC2CCCC2)c2ccc(F)cc2)c(OC)c1 (stereo not drawn) ?
TRPC4 agonist: inactive; TRPC6 activator: inactive; TRPC6 inhibitor: inactive; TRPC4 PAM: inactive; TRPC4 inh: inactive

How did CCC(=O)Nc1nnc(S(=O)(=O)N(C)c2cc(C)cc(C)c2)s1 do in these assays?
TRPC4 agonist: inactive; TRPC6 activator: inactive; TRPC6 inhibitor: inactive; TRPC4 PAM: inactive; TRPC4 inh: inactive

What do the screens show for `COc1ccc(S(=O)(=O)N(CC(=O)N/N=C/c2cccs2)c2cc(C)cc(C)c2)cc1OC`?
TRPC4 agonist: inactive; TRPC6 activator: inactive; TRPC6 inhibitor: inactive; TRPC4 PAM: inactive; TRPC4 inh: inactive

How did O=C(NCCN1CCCC1)c1ccc2c(=O)n(CCc3ccccc3)c(=O)[nH]c2c1 do in these assays?
TRPC4 agonist: inactive; TRPC6 activator: inactive; TRPC6 inhibitor: inactive; TRPC4 PAM: 12*; TRPC4 inh: inactive

What do the screens show for `O=C(NNC(=S)NC(=O)c1ccco1)c1ccc(F)cc1`?
TRPC4 agonist: 67*; TRPC6 activator: inactive; TRPC6 inhibitor: inactive; TRPC4 PAM: inactive; TRPC4 inh: inactive

Results for CCCCN(C(=O)CCC(=O)Nc1cc(C)on1)C(C(=O)NC1CCCC1)c1ccccc1OCC (stereo not drawn) ?
TRPC4 agonist: inactive; TRPC6 activator: inactive; TRPC6 inhibitor: inactive; TRPC4 PAM: inactive; TRPC4 inh: inactive

How did CCCc1c2c(cc3c(=O)cc(C(=O)OCC)oc13)CCCC2 do in these assays?
TRPC4 agonist: inactive; TRPC6 activator: inactive; TRPC6 inhibitor: inactive; TRPC4 PAM: inactive; TRPC4 inh: inactive

What do the screens show for `CCc1ccc(/C=C2\SC(=S)N(CCCC(=O)Nc3ccccn3)C2=O)cc1`?
TRPC4 agonist: inactive; TRPC6 activator: inactive; TRPC6 inhibitor: inactive; TRPC4 PAM: inactive; TRPC4 inh: inactive

How did COc1ccc(C(=O)O)cc1S(=O)(=O)N(C)CCc1ccccn1 do in these assays?
TRPC4 agonist: 46*; TRPC6 activator: inactive; TRPC6 inhibitor: inactive; TRPC4 PAM: inactive; TRPC4 inh: inactive

How did CC(C)c1ccc(C2=NN(c3ccccc3)C(=O)CC2)cc1 do in these assays?
TRPC4 agonist: inactive; TRPC6 activator: inactive; TRPC6 inhibitor: inactive; TRPC4 PAM: 11*; TRPC4 inh: inactive
